These results are taken from ChEMBL document CHEMBL1157327, “Antimicrobial dialkylresorcinols from Pseudomonas sp. Ki19” (2006).

SMILES strings stand for the structures. In brackets after ≈: the same amount, converted by molar mass.

What all share (assay type): functional
The test system of assay [1] is Staphylococcus aureus. Kind of assay: Antibacterial activity against Staphylococcus aureus assessed as total inhibition of cell growth/spore germination after 24 hrs. A digest of the protocol:
(§1)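 Microtiter-plate cell growth inhibition, compounds tested up to 100 µg/mL, incubated at 37 °C for 24 h. Total inhibition was taken as full inhibition of growth. Tests run in triplicate and repeated once.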

Assay [2] concerns Drechslera. Kind of assay: Antifungal activity against Drechslera sorokiniana assessed as total inhibition of cell growth/spore germination after 48 hrs. A digest of the protocol:
(§2)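 Spore germination/growth inhibition was read in microtiter plates with compounds up to 100 µg/mL. Plates were incubated in darkness at 27-28 °C: D. sorokiniana 48 h, F. culmorum 72 h, A. fumigatus 96 h. Visual scores ran from 3 (full inhibition, like sterile medium) through 1 (detectable) to 0 (like untreated spore suspension). Triplicates, repeated once.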

The subject of assay [3] is Fusarium culmorum. Briefly: Antifungal activity against Fusarium culmorum assessed as total inhibition of cell growth/spore germination after 72 hrs. A digest of the protocol: as §2
The subject of assay [4] is Aspergillus fumigatus. Kind of assay: Antifungal activity against Aspergillus fumigatus assessed as total inhibition of cell growth/spore germination after 96 hrs. A digest of the protocol:
as §2

The test system of assay [5] is Aspergillus fumigatus. Kind of assay: Antifungal activity against Aspergillus fumigatus assessed as detectable inhibition of growth after 96 hrs. The gist of the method:
as §2

Assay [6] concerns Staphylococcus aureus. Briefly: Antibacterial activity against Staphylococcus aureus assessed as detectable inhibition of growth after 24 hrs. A digest of the protocol:
as §1

The subject of assay [7] is Pseudomonas savastanoi pv. savastanoi. Briefly: Antibacterial activity against Pseudomonas savastanoi pv. savastanoi CCM 3580 assessed as detectable inhibition of growth after 24 hrs. As to conditions: CCM 3580, 24 h. A digest of the protocol:
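Microtiter-plate bioassay of cell growth inhibition; compounds tested up to 100 µg/mL; plates incubated in darkness at 27-28 °C for 24 h; growth scored visually on a 0-3 scale (3 full inhibition like sterile-medium control, 1 detectable inhibition, 0 like untreated cell suspension); value is lowest concentration giving detectable inhibition; triplicate, repeated once.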

Assay [8] relates to Drechslera. Kind of assay: Antifungal activity against Drechslera sorokiniana assessed as detectable inhibition of growth after 48 hrs. The gist of the method: as §2
Assay [9] deals with Candida albicans. Briefly: Antifungal activity against Candida albicans assessed as detectable inhibition of growth after 24 hrs. The gist of the method: as §1
Assay [10] concerns Candida albicans. Kind of assay: Antifungal activity against Candida albicans assessed as total inhibition of cell growth/spore germination after 24 hrs. A digest of the protocol: as §1
Assay [11] deals with Fusarium culmorum. Briefly: Antifungal activity against Fusarium culmorum assessed as detectable inhibition of growth after 72 hrs. A digest of the protocol:
as §2

For the compound `CN[C@@H]1[C@H](O[C@H]2[C@H](O[C@H]3[C@H](O)[C@@H](O)[C@H](N=C(N)N)[C@@H](O)[C@@H]3N=C(N)N)O[C@@H](C)[C@]2(O)C=O)O[C@@H](CO)[C@H](O)[C@H]1O` [STREPTOMYCIN], the minimum inhibitory concentration (MIC) in the assay with Staphylococcus aureus [1] is 10 µg/mL (≈ 17.2 µM).
`C=CCOC(Cn1ccnc1)c1ccc(Cl)cc1Cl` (stereo not drawn) [ENILCONAZOLE]: the minimal inhibitory concentration (MIC) in the assay with Drechslera [2] is 0.1 µg/mL (≈ 0.336 µM); with Fusarium culmorum [3], 5 µg/mL (≈ 16.8 µM); in the assay with Aspergillus fumigatus [4], 5 µg/mL (≈ 16.8 µM).
Consider `CCCCCCc1c(O)cc(CCCCC)cc1O` [RESORSTATIN], for which the minimum inhibitory concentration (MIC) in the assay on Aspergillus fumigatus [5] turned out to be 50 µg/mL (≈ 189 µM); in the assay on Staphylococcus aureus [6] it was 6 µg/mL (≈ 22.7 µM); in assay [7], 50 µg/mL (≈ 189 µM); in the assay with Drechslera [8] it was 50 µg/mL (≈ 189 µM); in the assay with Staphylococcus aureus [1], 7 µg/mL (≈ 26.5 µM); in the assay on Candida albicans [9] it was 50 µg/mL (≈ 189 µM). In addition, in the assay on Fusarium culmorum [3], the MIC came to 50 µg/mL (≈ 189 µM).
For the compound `C[C@@H]1[C@H](O)[C@@H](C)/C=C/C=C/C=C/C=C/C=C/C=C/C=C/[C@H](O[C@@H]2O[C@H](C)[C@@H](O)[C@H](N)[C@@H]2O)C[C@@H]2O[C@](O)(C[C@@H](O)C[C@@H](O)[C@H](O)CC[C@@H](O)C[C@@H](O)CC(=O)O[C@H]1C)C[C@H](O)[C@H]2C(=O)O` [AMPHOTERICIN B], the minimal inhibitory concentration (MIC) amounted to 4 µg/mL (≈ 4.33 µM) with Drechslera [2], 40 µg/mL (≈ 43.3 µM) in the assay on Fusarium culmorum [3], 40 µg/mL (≈ 43.3 µM) in the assay with Candida albicans [10] and 40 µg/mL (≈ 43.3 µM) with Aspergillus fumigatus [4].
For the compound `CCCCCCc1c(O)cc(C)cc1O`, the minimum inhibitory concentration (MIC) worked out at 10 µg/mL (≈ 48 µM) in the assay with Aspergillus fumigatus [5]; 50 µg/mL (≈ 240 µM) in the assay with Drechslera [2]; 1 µg/mL (≈ 4.8 µM) in the assay on Staphylococcus aureus [6]; 2 µg/mL (≈ 9.6 µM) in the assay with Staphylococcus aureus [1]; 50 µg/mL (≈ 240 µM) with Candida albicans [9]; 50 µg/mL (≈ 240 µM) in the assay on Fusarium culmorum [3]. Moreover, the MIC in the assay with Fusarium culmorum [11] worked out at 10 µg/mL (≈ 48 µM); in the assay on Aspergillus fumigatus [4], 50 µg/mL (≈ 240 µM).
Turning to `CCCCCCC1=C(O)C(=O)C(CCCCC)=CC1=O`, the minimum inhibitory concentration (MIC) in the assay with Staphylococcus aureus [1] and with Candida albicans [10] was 100 µg/mL (≈ 359 µM) each time.
Regarding `CCCCc1c(O)cc(CCC)cc1O`, the minimal inhibitory concentration (MIC) in the assay with Aspergillus fumigatus [5] is 50 µg/mL (≈ 240 µM); in the assay with Drechslera [8], 50 µg/mL (≈ 240 µM); in the assay on Staphylococcus aureus [1], 5 µg/mL (≈ 24 µM); with Candida albicans [9], 50 µg/mL (≈ 240 µM); in the assay with Fusarium culmorum [3], 50 µg/mL (≈ 240 µM).
Consider `CCCCCCc1c(O)cc(CCC)cc1O`, for which the MIC was 10 µg/mL (≈ 42.3 µM) in the assay with Aspergillus fumigatus [5]; 2 µg/mL (≈ 8.46 µM) with Staphylococcus aureus [6]; 50 µg/mL (≈ 212 µM) in the assay on Drechslera [8]; 3 µg/mL (≈ 12.7 µM) in the assay on Staphylococcus aureus [1]; 50 µg/mL (≈ 212 µM) in the assay with Fusarium culmorum [3]; 50 µg/mL (≈ 212 µM) with Candida albicans [10]. The minimum inhibitory concentration (MIC) in the assay on Fusarium culmorum [11] was determined as 10 µg/mL (≈ 42.3 µM); with Aspergillus fumigatus [4], 50 µg/mL (≈ 212 µM).

One may read the MIC as the lowest concentration found to suppress growth.
